# Measured values collected from several papers.
# Protocols differ between the studies behind these lines.
# Target: Mitogen-activated protein kinase kinase kinase kinase 2 (MAP4K2, Homo sapiens, UniProt Q12851)
# Sequence (Q12851 1-820, as in one of the studies): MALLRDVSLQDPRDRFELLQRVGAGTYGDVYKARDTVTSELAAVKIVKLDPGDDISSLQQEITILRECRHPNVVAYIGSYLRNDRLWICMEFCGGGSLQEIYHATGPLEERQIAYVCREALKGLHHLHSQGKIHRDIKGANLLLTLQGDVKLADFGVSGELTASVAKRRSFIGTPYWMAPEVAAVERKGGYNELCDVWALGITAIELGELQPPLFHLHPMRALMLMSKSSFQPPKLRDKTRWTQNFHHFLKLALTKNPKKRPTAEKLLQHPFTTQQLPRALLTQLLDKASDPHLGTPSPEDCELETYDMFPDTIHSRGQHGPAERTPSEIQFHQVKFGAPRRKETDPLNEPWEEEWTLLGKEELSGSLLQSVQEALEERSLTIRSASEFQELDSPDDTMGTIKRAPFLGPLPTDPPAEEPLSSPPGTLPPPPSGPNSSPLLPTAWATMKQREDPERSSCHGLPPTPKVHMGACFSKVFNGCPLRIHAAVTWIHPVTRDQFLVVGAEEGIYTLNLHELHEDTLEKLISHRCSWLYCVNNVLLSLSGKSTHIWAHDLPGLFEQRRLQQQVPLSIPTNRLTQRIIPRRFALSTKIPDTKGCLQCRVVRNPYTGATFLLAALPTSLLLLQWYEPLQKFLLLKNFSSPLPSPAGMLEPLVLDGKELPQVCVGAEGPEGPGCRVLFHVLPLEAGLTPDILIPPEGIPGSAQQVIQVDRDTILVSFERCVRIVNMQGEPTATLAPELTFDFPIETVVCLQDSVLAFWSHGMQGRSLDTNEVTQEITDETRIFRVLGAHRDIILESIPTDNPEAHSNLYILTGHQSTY
effect on,mode,method,tested at,measurement,result,Structure (SMILES)
enzyme activity,inhibitor,,10 µM,remaining activity,61%,CCCOc1ccc(OC)c(F)c1C(=O)c1ccc(C(=O)N[C@@H]2CNC[C@H]2NC(=O)c2ccc3[nH]ncc3c2)cc1
enzyme activity,inhibitor,,10 µM,remaining activity,12%,Cn1c(=O)n(-c2ccc(C(C)(C)C#N)cc2)c2c3cc(-c4cnc5ccccc5c4)ccc3ncc21
cell-free assay,,competition with immobilised ligand,1 µM,remaining binding,100%,O=C(O)[C@H]1[C@H](Cn2nnc3ccccc3c2=O)CC[C@@H]1C(=O)c1ccc(OCCC2CCOCC2)cc1
enzyme activity,inhibitor,,10 µM,inhibition,46%,CNC(=O)c1cc(Oc2ccc(NC(=O)Nc3ccc(Cl)c(C(F)(F)F)c3)cc2)ccn1
cell-free assay,inhibitor,,20 µM,remaining signal,0%,Nc1ncnc2occ(-c3ccc(NC(=O)Nc4cc(C(F)(F)F)ccc4F)cc3)c12
enzyme activity,inhibitor,radiometric,1 µM,remaining activity,115%,CC(C)(C)c1nc(-c2cccc(NS(=O)(=O)c3c(F)cccc3F)c2F)c(-c2ccnc(N)n2)s1
cell-free assay,,,10 µM,remaining signal,49%,Cc1ccc(NC(=O)c2ccc(C)c(C(F)(F)F)c2)cc1C#Cc1nn(C2CCC(O)CC2)c2ncnc(N)c12 (centres unmarked)
cell-free assay,,competition with immobilised ligand,0.1 µM,remaining binding,100%,C[C@H](c1ccnc(Nc2nc3ccc(-c4cc(N(C)C)ncn4)cc3[nH]2)c1)N1CCN(C(=O)CC(F)(F)F)CC1
enzyme activity,inhibitor,,0.3 µM,inhibition,16%,Cc1ccc(Nc2nccc(N(C)c3ccc4c(C)n(C)nc4c3)n2)cc1S(N)(=O)=O
cell-free assay,,competition with immobilised ligand,1 µM,remaining binding,100%,Cc1cc(NC(=O)c2cccc(S(F)(F)(F)(F)F)c2)cc(-n2ccn3nc(-c4cccnc4)cc23)c1
cell-free assay,,,0.5 µM,remaining signal,14%,N#CCCc1ccc2c(c1)-c1[nH]c3ccc([N+](=O)[O-])cc3c1CC(=O)N2
cell-free assay,,competition with immobilised ligand,1 µM,remaining binding,98%,CC(C)(O)c1cncc(-c2nc3ccc(F)cc3n2C2CC2)c1
cell-free assay,,,0.5 µM,remaining signal,104%,COc1cc2ncnc(Nc3ccc(F)c(Cl)c3)c2cc1OCCCN1CCOCC1
enzyme activity,inhibitor,,10 µM,inhibition,92%,CCN(CC)CCNC(=O)c1c(C)[nH]c(/C=C2\C(=O)Nc3ccc(F)cc32)c1C
enzyme activity,inhibitor,radiometric,5 µM,activity vs control,33%,FC(F)(F)Oc1cccc(-c2cnc3ccc(-c4ccncc4)nn23)c1
enzyme activity,inhibitor,,5 µM,remaining activity,95.3%,O=C(Nc1cnn(-c2csc(C(=O)NC3COC3)c2)c1)Nc1c(F)cccc1Cl
enzyme activity,inhibitor,radiometric,1 µM,remaining activity,102%,COc1cc(Nc2cnc(C#N)c(O[C@H](C)CN(C)C)n2)ncc1-c1cnn(C)c1
cell-free assay,,competition with immobilised ligand,1 µM,remaining binding,100%,COc1ccc2c(O[C@@H]3C[C@H]4C(=O)N[C@]5(C(=O)O)CC5/C=C\CCCCC[C@H](NC(=O)OC5CCCC5)C(=O)N4C3)cc(-c3csc(NC(=O)C(C)C)n3)nc2c1C (some centres unmarked)
enzyme activity,inhibitor,,10 µM,remaining activity,91%,Oc1cccc(-c2nc(N3CCOCC3)c3oc4ncccc4c3n2)c1
cell-free assay,,competition with immobilised ligand,1 µM,remaining binding,100%,CCc1ccccc1C(=O)Nc1n[nH]c2c(C)c(F)c(C3C(C#N)=C(C)N(C)C(C)=C3C#N)cc12
enzyme activity,inhibitor,,1 µM,activity vs control,103%,COc1cc(/C=C/C(=O)CC(=O)/C=C/c2ccc(O)c(OC)c2)ccc1O
enzyme activity,inhibitor,,1 µM,inhibition,2%,CN1CC(Oc2cnc(C#N)cc2-c2ccn3nc(NC(=O)C4CC4)cc3c2)C1
enzyme activity,inhibitor,,1 µM,inhibition,0%,COc1cc2ncnc(Nc3ccc(Oc4ccccc4)c(C)c3C)c2cc1OC
enzyme activity,inhibitor,,1 µM,remaining activity,94.6%,CC(C)(O)[C@H]1CC[C@H](Nc2ccc3ncc(-c4cccc(C(F)(F)F)c4)n3n2)CC1
enzyme activity,inhibitor,,10 µM,remaining activity,97%,CCN(CC)c1ccc(C2=NNC(=O)CC2C)cc1[N+](=O)[O-] (centres unmarked)
binding,,competition with immobilised ligand,1 µM,remaining binding,76%,Cc1nc(N2CC[C@@H](O)C2)ncc1-c1cc(C(F)(F)F)cc2[nH]ncc12
